Compound activity as filed in PubChem BioAssay.
VIM-2 inhibitor – inhibitors of Pseudomonas aeruginosa VIM-2 metallo-beta-lactamase; purified VIM-2, nitrocefin hydrolysis, epi-absorbance fluorescence; inhibition, % at 5.6 µM; 290,000 tested, 0.89% active;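 active = inhibition above the mean of all tested compounds plus 3 SD, cutoff set per screening run, cut at about 7.5% in these data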;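 also: red hydrolysis product quenches plate fluorescence so inhibitors raise well fluorescence; 0% = enzyme with DMSO and 100% = DMSO without enzyme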
aSyn UTR inh – 5' untranslated region of α-synuclein, MLPCN primary screen; inhibition, % (tested at 7.5 µM); AID 1813; alpha-synuclein 5'UTR reporter, inhibitor activity; 300,000 tested, 0.82% active; in the data active = inhibition above about 60%; inconclusive = no clear call, values can overlap the other calls;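 also: H4 neuroglioblastoma cells stably carrying SNCA 5'UTR luciferase fusion; 0% = DMSO wells and 100% = positive control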
IMP-1 inhibitor – blocks Pseudomonas aeruginosa IMP-1 metallo-beta-lactamase. 290,000 tested, 0.45% active. inhibition, % at 5.6 µM. AID 1556. purified IMP-1, nitrocefin hydrolysis, epi-absorbance fluorescence;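 active = inhibition above the mean plus 3 SD of all compounds in the same screening run, cut at about 4.5% in these data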;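 also: 0% = IMP-1 with DMSO and 100% = DMSO wells lacking enzyme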
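Test system: recombinant IMP-1 enzyme, purified / Medium: HEPES buffer pH 7.1 with ZnSO4 and Brij 35 / Doses: single dose, 5.6 µM / Times: 25 °C, 15 min preincubation, 25 min reaction / Detection: Epi-absorbance via hydrolysed-nitrocefin quenching of white-plate fluorescence, 480/530 nm, EDTA stop / Evaluation: percent inhibition from optical density relative to buffer-blank wells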
Mdm2 MdmX PPI – disrupts the human Mdm2-MdmX interaction. O15151+Q00987. SaOS-2 split-luciferase Mdm2/MdmX complementation, luminescence. inhibition, % at 8 µM. 330,000 tested, 3% active. AID 485346;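 active = inhibition of at least 50% at 8 µM in the primary screen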
Jurkat NFkB inh – lowers PMA/ionomycin-induced NF-kB signal in Jurkat cells; PMA/ionomycin-induced NF-kB luciferase reporter, luminescence; inhibition, % at 4 µM; 330,000 tested, 0.53% active; AID 435003; in the data active = inhibition above about 50%
697 NFkB inh – inhibitors of the PMA/ionomycin-induced NF-kB reporter in 697 B cells; 697 B-cell NF-kB luciferase reporter, 16 h; inhibition, % at 4 µM; 330,000 tested, 0.33% active; AID 435022; in the data active = inhibition above about 35%
Mdm2 MdmX conf – confirmation of human Mdm2/MdmX interaction inhibitors. 10,000 tested, 55% active. Mdm2-MdmX binding, luminescent assay. shares compounds with Mdm2 MdmX PPI. inhibition, % at 8 µM. AID 489028; in the data active = inhibition above about 40%
Full FLuc ctr – inhibits full-length luciferase, flagging false Mdm2/MdmX hits | shares compounds with Mdm2 MdmX PPI | SaOS-2 full-length luciferase counterscreen, luminescence | inhibition, % at 8 µM | 6,200 tested, 77% active;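 active = mean inhibition at 8 µM reaching about 37%, which flags the compound as non-specific, limit read from the data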;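 also: p53-null SaOS-2 cells with luciferase driven by a doxycycline-inducible promoter; compound on cells about two nights before reading with doxycycline added after day one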
An asterisk follows results filed as active. Compounds with a hit are over-represented: about 4.7% of the library has one in this group of screens.

`CC(=O)c1cccc(NC(=S)N2CCN(S(=O)(=O)c3ccccc3)CC2)c1` gave VIM-2 inhibitor -1.7, aSyn UTR inh 6.6, IMP-1 inhibitor -3.9, Mdm2 MdmX PPI 30.8, Jurkat NFkB inh -8.4 and 697 NFkB inh 12.4.
Screening CCOC(=O)c1c(C)[nH]c(C(=O)OCC(=O)NC(C)(C)C)c1C returned VIM-2 inhibitor 0.5, aSyn UTR inh -18.5, IMP-1 inhibitor 0.7, Mdm2 MdmX PPI 21.2, Jurkat NFkB inh 10.1 and 697 NFkB inh -4.3.
Cc1cccc(NC(=O)c2nc[nH]c2C(=O)N[C@@H](CCCCNC(=O)OC(C)(C)C)C(=O)OC(C)(C)C)c1 was read as aSyn UTR inh 14.1, Mdm2 MdmX PPI 61.3*, Jurkat NFkB inh -11.8, 697 NFkB inh 4.7 and Mdm2 MdmX conf 23.6.
For N/C(=N\OC(=O)N1CCOCC1)c1ccccc1 the results were VIM-2 inhibitor -0.1, aSyn UTR inh -64.1, IMP-1 inhibitor -0.3, Mdm2 MdmX PPI 63.6*, Jurkat NFkB inh -0.9, 697 NFkB inh -26.2 and Mdm2 MdmX conf 6.5.
NS(=O)(=O)c1ccc(CCNC(=O)CSc2nc3ccsc3c(=O)n2C2CC2)cc1 was read as VIM-2 inhibitor -2.6, aSyn UTR inh 13.3, IMP-1 inhibitor -0.8, Mdm2 MdmX PPI 25.4, Jurkat NFkB inh 14.7 and 697 NFkB inh -0.4.
Screening CCN(CC)CCNc1cc(C)nc2c1C(=O)C(=O)C=C2N1CCCCC1 returned VIM-2 inhibitor -1.8, aSyn UTR inh 81.4*, IMP-1 inhibitor -4.0, Mdm2 MdmX PPI 64.9*, Jurkat NFkB inh 13.7, 697 NFkB inh -8.4, Mdm2 MdmX conf 67.2* and Full FLuc ctr 28.9.
`Cc1cc(C)nc(SCC(=O)c2ccc(F)cc2)n1` gave VIM-2 inhibitor 0.9, aSyn UTR inh -9.5, IMP-1 inhibitor 1.3, Mdm2 MdmX PPI -1.0, Jurkat NFkB inh -62.1 and 697 NFkB inh -62.3.
Screening N/C(=N\c1nc(CSc2ccccn2)cc(=O)[nH]1)Nc1ccc(Cl)cc1Cl returned VIM-2 inhibitor -0.9, aSyn UTR inh 28.2, IMP-1 inhibitor -1.1, Mdm2 MdmX PPI 63.8*, Jurkat NFkB inh 7.6, 697 NFkB inh 7.5 and Mdm2 MdmX conf 1.9.
`NCCc1c(-c2ccccc2)n(-c2ccccc2)c2ccccc12` gave VIM-2 inhibitor -2.1, aSyn UTR inh 22.5, IMP-1 inhibitor -2.2, Mdm2 MdmX PPI 61.1*, Jurkat NFkB inh 45.4, 697 NFkB inh 2.0, Mdm2 MdmX conf 53.2* and Full FLuc ctr 70.7*.
For Cn1c2ccccc2c(=O)c2c(=O)n(C3CCCCC3)c(-c3cccs3)nc21 the results were VIM-2 inhibitor -0.4, aSyn UTR inh 3.4, IMP-1 inhibitor 0.8, Mdm2 MdmX PPI 58.5*, Jurkat NFkB inh 15.4, 697 NFkB inh -7.0, Mdm2 MdmX conf 69.3* and Full FLuc ctr 62.6*.
For NC1=NC[C@H](CC2CCCCC2)N1CCc1cc(C(F)(F)F)cc(C(F)(F)F)c1 the results were aSyn UTR inh 8.4, Mdm2 MdmX PPI 100.2*, Jurkat NFkB inh 5.4, 697 NFkB inh 4.0, Mdm2 MdmX conf 81.2* and Full FLuc ctr 59.5*.
`CCn1cc([N+](=O)[O-])c(C(=O)N2N=C(c3ccc4ccccc4c3)CC2c2ccccc2O)n1` (configuration not stated) gave VIM-2 inhibitor -3.6, aSyn UTR inh 19.9, IMP-1 inhibitor -4.1, Mdm2 MdmX PPI 61.2*, Jurkat NFkB inh -11.4, 697 NFkB inh 4.4, Mdm2 MdmX conf 58.6* and Full FLuc ctr 85.9*.
For Cc1cc(/C=C(\C#N)C(=O)NCCc2c[nH]c3ccccc23)c(C)n1C the results were VIM-2 inhibitor -0.3, aSyn UTR inh -6.6, IMP-1 inhibitor -1.3, Mdm2 MdmX PPI -25.7, Jurkat NFkB inh -8.0 and 697 NFkB inh 5.5.
Screening COc1ccc(Cl)cc1NC(=O)COC(=O)CCNS(=O)(=O)c1cccs1 returned Mdm2 MdmX PPI 2.0, Jurkat NFkB inh 1.0 and 697 NFkB inh 11.5.
Oc1ccc(C(=S)N2CCN(c3cccc(Cl)c3)CC2)cc1 was read as VIM-2 inhibitor -3.1, aSyn UTR inh 13.7, IMP-1 inhibitor -2.0, Mdm2 MdmX PPI 11.3, Jurkat NFkB inh 10.5 and 697 NFkB inh -25.6.
`COc1ccc(C2c3c(ncn(CCN4CCOCC4)c3=N)Oc3ccc4ccccc4c32)cc1OC` (configuration not stated) gave VIM-2 inhibitor -2.4, aSyn UTR inh 27.1, IMP-1 inhibitor -1.8, Mdm2 MdmX PPI 63.6*, Jurkat NFkB inh -9.9, 697 NFkB inh 12.4, Mdm2 MdmX conf 38.2 and Full FLuc ctr 58.7*.
Screening O=C(O)c1ccc(N/N=C/c2cn(Cc3ccccc3F)c3ccccc23)cc1 returned VIM-2 inhibitor 0.8, aSyn UTR inh -65.2, IMP-1 inhibitor -0.2, Mdm2 MdmX PPI 43.2, Jurkat NFkB inh -21.8 and 697 NFkB inh -110.2.
COC(=O)c1c(NC(=O)CN2CCC3(O)CCCCC3C2c2cc(OC)ccc2OC)sc(C)c1C (configuration not stated) was read as VIM-2 inhibitor -1.2, aSyn UTR inh -21.4, IMP-1 inhibitor -0.8, Mdm2 MdmX PPI 39.8, Jurkat NFkB inh 15.2 and 697 NFkB inh 8.1.
For O=C(Nc1ccccc1)OC1CCC2CC1CCC2OC(=O)Nc1ccccc1 (configuration not stated) the results were VIM-2 inhibitor -1.5, aSyn UTR inh 27.0, IMP-1 inhibitor -0.9, Mdm2 MdmX PPI 17.7, Jurkat NFkB inh 4.6 and 697 NFkB inh -41.5.
`O=c1cc(CN2CCN(c3ccc(F)cc3)CC2)c2cc3c(cc2o1)CCCC3` gave VIM-2 inhibitor -1.8, aSyn UTR inh 18.8, IMP-1 inhibitor -2.1, Mdm2 MdmX PPI 67.7*, Jurkat NFkB inh -5.6, 697 NFkB inh 4.3 and Mdm2 MdmX conf 0.7.
Screening CCN(CC)S(=O)(=O)c1ccc(OCCNS(C)(=O)=O)cc1 returned VIM-2 inhibitor -2.4, aSyn UTR inh -0.1, IMP-1 inhibitor -2.2, Mdm2 MdmX PPI 6.7, Jurkat NFkB inh -12.7 and 697 NFkB inh -0.3.
For O=C(/C=C/c1cccc([N+](=O)[O-])c1)Nc1ccc(NC(=O)c2cccs2)cc1 the results were VIM-2 inhibitor -3.0, aSyn UTR inh -12.7, IMP-1 inhibitor -3.5, Mdm2 MdmX PPI 85.5*, Jurkat NFkB inh -2.7, 697 NFkB inh -14.1 and Mdm2 MdmX conf 3.0.
For CCc1ccc2nc(N(CCCN(C)C)C(=O)c3ccc(C(=O)c4ccccc4)cc3)sc2c1 the results were VIM-2 inhibitor -2.9, aSyn UTR inh 18.2, IMP-1 inhibitor -3.5, Mdm2 MdmX PPI 74.3*, Jurkat NFkB inh -8.8, 697 NFkB inh -18.6 and Mdm2 MdmX conf 20.9.
CCCCCCC(NC(=O)Cc1ccc2ccccc2c1)C(=O)O (configuration not stated) was read as Mdm2 MdmX PPI 19.1 and 697 NFkB inh 7.6.
